Experimental data: ChEMBL document CHEMBL1130209, “A novel series of 2,5-substituted tryptamine derivatives as vascular 5HT1B/1D receptor antagonists” (J Med Chem, 1997)

Columns and labels:
[1] = molecular target: T1, Adrenergic receptor alpha-2 (Rattus norvegicus, UniProt P22086+P19328+P22909); assay: Affinity pKi for Alpha-2 adrenergic receptor was measured in rat cortex homogenates.; assay type: tissue-based
T1 sequence (P22086 whole entry): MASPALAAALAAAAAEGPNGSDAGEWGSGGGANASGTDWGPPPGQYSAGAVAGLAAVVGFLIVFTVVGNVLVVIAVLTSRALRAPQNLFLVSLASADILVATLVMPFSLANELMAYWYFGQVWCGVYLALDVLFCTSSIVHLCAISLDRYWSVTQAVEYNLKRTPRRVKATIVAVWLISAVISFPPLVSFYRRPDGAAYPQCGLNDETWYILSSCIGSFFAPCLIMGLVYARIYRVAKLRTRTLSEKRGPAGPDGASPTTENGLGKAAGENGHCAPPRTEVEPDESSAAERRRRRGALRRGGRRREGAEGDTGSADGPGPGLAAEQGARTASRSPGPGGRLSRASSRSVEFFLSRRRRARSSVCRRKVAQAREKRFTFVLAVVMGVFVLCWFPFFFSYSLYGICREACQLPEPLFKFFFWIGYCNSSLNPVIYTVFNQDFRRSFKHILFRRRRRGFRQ
T1 sequence (P19328 whole entry): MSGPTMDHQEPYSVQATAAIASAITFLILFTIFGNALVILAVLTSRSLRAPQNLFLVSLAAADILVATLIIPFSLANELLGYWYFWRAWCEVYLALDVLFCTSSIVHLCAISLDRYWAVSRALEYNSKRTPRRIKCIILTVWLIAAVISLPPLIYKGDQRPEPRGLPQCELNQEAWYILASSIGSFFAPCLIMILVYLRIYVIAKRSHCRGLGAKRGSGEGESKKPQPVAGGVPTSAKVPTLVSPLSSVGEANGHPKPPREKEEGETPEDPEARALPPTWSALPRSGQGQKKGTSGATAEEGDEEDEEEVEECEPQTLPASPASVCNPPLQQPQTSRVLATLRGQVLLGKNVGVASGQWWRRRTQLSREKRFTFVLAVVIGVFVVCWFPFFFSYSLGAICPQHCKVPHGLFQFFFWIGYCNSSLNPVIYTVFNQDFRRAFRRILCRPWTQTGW
T1 sequence (P22909 whole entry): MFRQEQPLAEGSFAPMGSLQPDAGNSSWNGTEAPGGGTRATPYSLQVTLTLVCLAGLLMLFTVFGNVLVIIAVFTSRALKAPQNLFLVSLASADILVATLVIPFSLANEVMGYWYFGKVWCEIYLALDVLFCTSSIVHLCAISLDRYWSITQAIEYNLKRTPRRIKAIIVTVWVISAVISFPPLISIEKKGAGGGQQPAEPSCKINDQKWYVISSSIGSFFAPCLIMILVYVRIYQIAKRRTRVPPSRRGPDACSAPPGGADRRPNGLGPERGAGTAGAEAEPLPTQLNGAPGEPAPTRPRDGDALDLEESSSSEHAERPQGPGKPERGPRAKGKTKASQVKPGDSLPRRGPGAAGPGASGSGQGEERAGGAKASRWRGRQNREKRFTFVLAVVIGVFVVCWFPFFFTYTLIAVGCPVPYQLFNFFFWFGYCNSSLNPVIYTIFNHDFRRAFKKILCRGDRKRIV
Outline: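 Competition binding with rat cortex homogenate: radioligand near its KD plus a wide range of test drug concentrations in duplicate, 30 min at 27 °C. Buffer 50 mM TRIS-HCl, 5 mM CaCl₂, 0.1% (w/v) ascorbate, 10 mM pargyline. Nonspecific binding defined with excess cold 5HT. Rapid filtration with ice-cold buffer wash, liquid scintillation count. pKi is the mean of at least three estimates.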

[2] = molecular target: Histamine H1 receptor (Homo sapiens) (UniProt P35367); assay: The dissociation equilibrium constant (pKB=-log KB) of compound was determined against the Histamine H1 receptor in the rabbit thoracic aorta; assay type: tissue-based; details: Oryctolagus cuniculus, target entry is the homologue from another species
Chain of Histamine H1 receptor (Homo sapiens) (P35367 whole entry): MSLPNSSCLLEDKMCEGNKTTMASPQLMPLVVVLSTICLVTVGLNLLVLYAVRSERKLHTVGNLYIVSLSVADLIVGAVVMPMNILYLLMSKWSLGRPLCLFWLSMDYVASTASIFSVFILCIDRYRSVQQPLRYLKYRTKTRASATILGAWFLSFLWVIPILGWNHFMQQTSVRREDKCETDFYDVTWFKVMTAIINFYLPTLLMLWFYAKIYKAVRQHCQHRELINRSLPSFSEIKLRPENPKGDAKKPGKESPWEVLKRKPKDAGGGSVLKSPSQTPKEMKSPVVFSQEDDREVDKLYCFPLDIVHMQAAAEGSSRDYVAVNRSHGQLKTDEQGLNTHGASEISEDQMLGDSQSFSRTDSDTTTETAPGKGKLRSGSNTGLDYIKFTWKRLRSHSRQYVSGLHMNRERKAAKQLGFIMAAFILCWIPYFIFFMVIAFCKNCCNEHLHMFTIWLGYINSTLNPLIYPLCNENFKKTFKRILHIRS

CCOC(=O)c1[nH]c2ccc(CCN3C(=O)CNC3=O)cc2c1CCN(C)C
Log Ki [1]: -5.25 | pKB [2]: < 5
